Source: PubChem BioAssay (several laboratories)
CR mimetic SO: reduction of superoxide in aged yeast, primary screen, HTS; S. cerevisiae aged cells, superoxide DHE fluorescence; hits give low values; superoxide response (% of plate mean), % at 10 µM; 330,000 compounds, 0.18% hits;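 active means superoxide response under a set limit, about three screen SD below normal, cut at about 65% in these data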;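 further: yeast aged for seven days with compound at 30 °C before DHE staining; 100% = average MFI of all compound-treated wells on the plate with controls excluded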
ARFGAP1 inh: inhibitors of rat ARFGAP1 GAP activity, primary screen, biochemical, fluorescence polarization, GDP tracer; inhibition, % at 16.5 µM; 360,000 compounds, 0.26% hits; AID 651572, 2012; Arfgap1-stimulated ARF1 GTP hydrolysis, GDP FP detection;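 active means inhibition above a per-plate limit, mean inhibition of low control wells plus 3 SD, cut at about 25% in these data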;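 further: 0% = DMSO wells with enzyme and 100% = wells lacking Arfgap1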
Target sequence (Q62848 1-136 limits assumed): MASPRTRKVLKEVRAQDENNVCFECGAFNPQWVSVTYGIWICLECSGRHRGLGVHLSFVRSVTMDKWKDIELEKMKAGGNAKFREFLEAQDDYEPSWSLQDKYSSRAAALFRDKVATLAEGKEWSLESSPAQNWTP
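Material: rat Arfgap1 catalytic domain, aa 1-136; also added: human ARF1(Δ1-17)-GTP substrate; compound dosing: one concentration, 16.5 µM, DMSO 1.26%; incubation: GTP hydrolysis reaction 2 h at 25 °C; measured by: Tracer-displacement fluorescence polarization with EDTA stop, 620/688 nm; evaluation: % inhibition from polarization; repeats: one replicate per compound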
procasp3 activ: activators of human procaspase-3 D3A mutant, primary screen, biochemical, absorbance, PC-3 D3A mutant, single concentration; recombinant procaspase-3 D3A, Ac-DEVD-pNA absorbance 405 nm; activation, % at 8.5 µM; 330,000 compounds, 0.11% hits; AID 463141, 2010;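 active means activation above the mean of all tested compounds plus 3 SD, cut at about 21% in these data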;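 further: 0% = DMSO alone and 100% = DMSO wells spiked with extra 5 µM PC-3 D3A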
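Technique: 405 nm absorbance of p-nitroaniline, reads at 0 and 120 min; Test system: Procaspase-3 D3A mutant; Incubation: 1 h enzyme-compound preincubation, then 2 h substrate reaction, 25 °C; Repeats: singlicate, each compound tested once; Benchmarks: low control DMSO wells, high control DMSO plus 5 µM PC-3 D3A.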
LANA-H2B inh: blockers of LANA interaction with H2A/H2B – biochemical, FP readout, HTS, primary screen | Protein LANA1 (Human herpesvirus 8 type P (isolate GK18)), Q9QR71 | cell-free LANA-H2A/H2B peptide, fluorescence polarization | inhibition, % (no concentration beside the values) | 320,000 compounds, 0.6% hits | AID 2629, 2010; in the data active means inhibition mostly above about 10%, no sharp cut-off; inactive means mostly below about 6.7%
proCasp7 act: procaspase-7 activators, primary screen, counter-screen for procaspase-3 activator project, biochemical, absorbance, HTS, human; Caspase-7 (Homo sapiens), P55210; 330,000 compounds, 0.093% hits; AID 463210, 2010; activation, % at 8.5 µM; recombinant procaspase-7, Ac-DEVD-pNA absorbance 405 nm; D23A/D198A/D206A triple mutant, cannot self-cleave; scale: DMSO 0, 5 µM enzyme 100;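 active means percent activation above the screen-wide mean plus 3 SD, cut at about 25% in these data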
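System: Uncleavable procaspase-7 mutant enzyme; Amount: 2 µM procaspase-7 mutant as dispensed; Schedule: 1 h compound preincubation, 2 h substrate cleavage, 25 °C; Measured by: 405 nm absorbance of p-nitroaniline; Evaluation: percent activation from buffer-corrected 0–120 min absorbance change; Control set: low DMSO alone, high DMSO plus 5 µM PC-7.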
ASAP1 GAP inh: inhibitors of human ASAP1 ArfGAP activity, primary screen, biochemical, fluorescence polarization; ASAP1-stimulated ARF1 GTP hydrolysis, GDP FP detection; AID 624377, 2012; 360,000 compounds, 0.19% hits; inhibition, % at 16.5 µM; in the data active means inhibition above about 25%;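 further: 0% = vehicle with enzyme and substrate and 100% = no enzyme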
Target sequence (Q9ULH1 325-724 limits assumed): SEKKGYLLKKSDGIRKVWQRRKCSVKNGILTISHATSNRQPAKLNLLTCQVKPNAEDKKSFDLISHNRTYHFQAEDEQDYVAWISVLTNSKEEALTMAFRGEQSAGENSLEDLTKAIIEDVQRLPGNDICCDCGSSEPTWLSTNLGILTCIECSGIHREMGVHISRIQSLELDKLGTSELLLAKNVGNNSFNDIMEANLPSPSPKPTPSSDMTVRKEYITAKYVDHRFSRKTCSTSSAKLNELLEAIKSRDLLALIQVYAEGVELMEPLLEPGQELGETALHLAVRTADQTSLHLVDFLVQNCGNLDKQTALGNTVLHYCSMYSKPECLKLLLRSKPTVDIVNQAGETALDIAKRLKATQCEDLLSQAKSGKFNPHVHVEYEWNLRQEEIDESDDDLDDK
PC3 dual counter: procaspase-3 activators, counter-screen for dual procaspase-3/7 activator project, biochemical, absorbance, PC-3 D3A mutant, human; 290 tested, under 10 active; recombinant PC-3 D3A, Ac-DEVD-pNA absorbance 405 nm; aspartates 9, 28, 175 changed to alanine; 100% = enzyme control; shares compounds with proCasp7 act; AID 493114, 2011; activation, % at 8.5 µM;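 active means mean percent activation across triplicates above a set limit taken from the earlier primary procaspase-3 screen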;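 further: 0% = DMSO wells and 100% = DMSO wells with 5 µM added PC-3 D3A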
PC7 dual conf: activation of procaspase-7 enzyme – biochemical, absorbance, human, dual procaspase-3/-7 activator project, confirmation; shares compounds with proCasp7 act; recombinant procaspase-7, Ac-DEVD-pNA absorbance 405 nm; D23A/D198A/D206A mutant that cannot self-cleave; activation, % at 8.5 µM; 290 tested, under 10 active; AID 493115, 2011;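 active means mean activation above a set limit carried over from the earlier primary screen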;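 further: 0% = DMSO only and 100% = DMSO with added 5 µM PC-7 enzyme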
The depositor's hits bear a star; nt = not tested or not shown. A selection: hits, their analogues and other compounds. The true share with any hit is near 1.2%.

SMILES | CR mimetic SO | ARFGAP1 inh | procasp3 activ | LANA-H2B inh | proCasp7 act | ASAP1 GAP inh | PC3 dual counter | PC7 dual conf
O=C1C(Cl)=C(NCCc2ccccc2)C(=O)N1CCc1ccccc1 | 100 | 3 | 4 | 1 | 33* | 0 | -12 | -6
CCCCc1c(C)[nH]c(=S)[nH]c1=O | 95 | 4 | 0 | 2 | -1 | -2 | nt | nt
Cc1cccc(/C=N/NC(=O)c2ccc(NC(=O)c3ccccc3C)cc2)n1 | 93 | -3 | 4 | -1 | 34* | -15 | 0 | 0
COC(=O)C1=C(C)NC(C)=C(C(=O)OC)C1c1ccc(OC(=O)c2oc3ccccc3c2C)c(OC)c1 | 102 | 8 | 35* | -4 | 81* | 14 | 4 | 5
CCOc1ccc(NC2=CC(=O)CCC2)cc1 | 106 | -1 | 4 | -6 | -9 | -4 | nt | nt
Cc1ccc(S(=O)(=O)N2CC=C(C(=O)NC3CCCC3)CC2)cc1 | 98 | 5 | 10 | -2 | 1 | -1 | nt | nt
CC(=O)Nc1ccc(O)c(-c2nc3ccccc3s2)c1 | 102 | -1 | 8 | 4 | 36* | -2 | 0 | -1
COc1ccc(OC)c(/C=N/NC(=O)c2cc3c(OC)cccc3[nH]2)c1 | 112 | 17 | 16 | -4 | 38* | -6 | 3 | 3
C=CCNC1=C(Cl)C(=O)N(c2cccc(Cl)c2Cl)C1=O | 94 | 5 | 6 | 3 | 32* | 9 | 9 | 5
COc1ccc(OC)c(/C=C/C(=O)N2CCN(S(=O)(=O)c3ccc(C)cc3C)CC2)c1 | 93 | -2 | 9 | nt | 32* | 1 | 1 | -3
C=CCN1C(=O)c2n[nH]c(COC)c2C1c1ccc(F)cc1 (stereo not drawn) | nt | 10 | nt | nt | nt | 3 | nt | nt
COc1ccc(S(=O)(=O)Nc2noc3ccccc23)cc1 | 102 | 3 | 0 | 3 | -8 | 1 | nt | nt
Cc1cc(N2CCNC[C@H]2C)ccc1N1CCN(Cc2ccccc2)[C@H](C)C1 | nt | -6 | nt | nt | nt | 0 | nt | nt
COC(=O)CN1C(=O)C2(OCCCO2)c2cc(Br)ccc21 | 85 | 13 | 6 | 4 | 14 | 7 | nt | nt
COc1cc(C(=O)NC(C)c2ccc(-n3ccnc3)cc2)cc(OC)c1C (stereo not drawn) | 75 | 5 | 1 | -5 | -6 | 0 | nt | nt
CCOc1ccc(N=CC2=C(O)CC(c3ccco3)CC2=O)cc1 (stereo not drawn) | 97 | -3 | 38* | nt | 54* | 5 | 19 | 13
O=C(NCCc1ccccc1)c1ccc(CS(=O)(=O)c2ccc(Br)cc2)o1 | 89 | 9 | 2 | 8 | 11 | 8 | nt | nt
COc1ccc2nc3cc(Cl)ccc3c(Nc3cc(C(C)C)c(O)cc3C)c2c1 | 111 | -6 | -18 | 1 | 26* | -1 | -18 | -23
